Structures are written as SMILES. Calls of active or inactive are those of the source. The rule behind the calls is not given here. Bounds are passed on as bounds.

This note sets out measurements from ChEMBL document CHEMBL1136482, “Substituted azoloquinolines and -quinazolines as new potent farnesyl protein transferase inhibitors” (Bioorg Med Chem Lett, 2003).

In experiment [1] the test system is NIH3T3. The experiment can be described thus: (§1) In vivo inhibition of T24H-ras NIH3T3 tumor growth in mice. The class given is functional, Mus musculus.
The target in experiment [2] is T1, Geranylgeranyl transferase type I (Homo sapiens, UniProt P49354+P53609). The experiment can be described thus: Inhibition of Geranylgeranylprotein transferase-I catalyzed incorporation of [3H]GGPP into biotinYRASNRSCAIL peptide. The class given is protein-complex assay.
In experiment [3] the target is T2, Protein farnesyltransferase (Homo sapiens, UniProt P49354+P49356). The experiment can be described thus: Inhibition of [3H]FPP incorporation into biotinylated laminB peptide by farnesyl transferase. The format is protein-complex assay. In a few lines:
(§2)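 Isolated FPT enzyme assay measuring incorporation of [3H]-farnesylpyrophosphate into biotinylated laminB peptide. IC50 is the concentration giving 50% reduction of incorporation. Some entries are given as percent inhibition at a single concentration.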

Experiment [4] has as its system NIH3T3. Put plainly: T24H-ras-transformed NIH3T3 cell proliferation. The class given is functional, cell-based, Mus musculus.
The target of experiment [5] is T1, Geranylgeranyl transferase type I. The experiment can be described thus: Inhibition of Geranylgeranylprotein transferase-I catalyzed incorporation of [3H]GGPP into biotinYRASNRSCAIL peptide at 10 uM. The format is protein-complex assay.
The species entered for a further experiment is Homo sapiens. Put plainly: Compound tested for metabolism and expressed as percentage of parent drug remaining after 120 min incubation with human liver microsomes. The format is functional, organism-based.
The test system of experiment [6] is NIH3T3. The experiment can be described thus: In vivo inhibition of T24H-ras NIH3T3 tumor growth in mice (Not significant). The class given is functional, organism-based. The note with it: Mus musculus.
For experiment [7], the target named is T2, Protein farnesyltransferase. The experiment can be described thus: Inhibition of [3H]FPP incorporation into biotinylated laminB peptide by farnesyl transferase 0.1 uM. The class given is protein-complex assay. In outline: as §2
Experiment [8] shares this target. Put plainly: Inhibition of [3H]FPP incorporation into biotinylated laminB peptide by farnesyl transferase at 0.1 uM. The format is protein-complex assay. In outline: as §2
In experiment [9] the test system is NIH3T3. Described as §1. The class given is functional, Mus musculus. In a few lines: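 Mice were inoculated with T24 NIH 3T3 cells. Dosing at 25 mg/kg was oral, once daily, starting 2 days after tumour inoculation. Tumour growth was assessed 17 days after administration and is reported as percentage inhibition of tumour weight.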
The source holds these as a separate data set.

As for `Cn1cncc1C(N)(c1ccc(Cl)cc1)c1ccc2c(c1)c(-c1cccc(Cl)c1)nc1nnnn12` (stereo in doubt; 43a) [listing 1 of 2 here], the Inhibition with NIH3T3 [1] is 66%. In addition, the IC50 in [2] is above 1000 nM; in [3], 0.6 nM; in the experiment with NIH3T3 [4] (nih3t3), 10 nM.
For `Cn1cncc1C(N)(c1ccc(Cl)cc1)c1ccc2c(c1)c(-c1cccc(Cl)c1)cc1nccn12` (stereo unspecified), the IC50 in experiment [3] amounted to 7 nM; in the experiment with NIH3T3 [4] (Mus musculus, NIH3T3) it was 28 nM.
On to `Cn1cncc1C(N)(c1ccc(Cl)cc1)c1ccc2c(c1)c(-c1cccc(Cl)c1)cc1nnnn12` (stereo in doubt; 24a), for which the Inhibition in [5] was 55%; in experiment [3], 36%. Further, in the experiment with NIH3T3 [4] (nih3t3), the IC50 is above 500 nM.
`Cn1cncc1C(N)(c1ccc(Cl)cc1)c1ccc2c(c1)c(-c1cccc(Cl)c1)nc1nnnn12` (stereo in doubt; 43a) [listing 2 of 2 here]: the Metabolism in the experiment filed under Homo sapiens amounted to 97%.
Regarding `Cn1cncc1C(N)(c1ccc(Cl)cc1)c1ccc2c(c1)c(-c1cccc(Cl)c1)nc1nnnn12` (stereo in doubt; 43), the half-maximal inhibitory concentration (IC50) was found to be 461 nM in [2], 2.5 nM in experiment [3] and 12 nM in the experiment on NIH3T3 [4] (nih3t3).
In the case of `Cn1cncc1C(N)(c1ccc(Cl)cc1)c1ccc2c(c1)c(-c1cccc(Cl)c1)nc1nncn12` (stereo unspecified), the IC50 in experiment [3] is 3 nM; in the experiment on NIH3T3 [4] (Mus musculus, NIH3T3) it was 186 nM.
With `Cn1cncc1C(N)(c1ccc(Cl)cc1)c1ccc2c(c1)c(-c1cccc(Cl)c1)nc1nccn12` (stereo unspecified), the IC50 amounted to 5 nM in [3] and 88 nM in the experiment on NIH3T3 [4] (Mus musculus, NIH3T3).
Turning to `Cn1cncc1C(N)(c1ccc(Cl)cc1)c1ccc2c(c1)c(-c1cccc(Cl)c1)cc1nnnn12` (stereo in doubt; 24b) [listing 1 of 2 here], the results for the concentration for half-maximal inhibition (IC50) (in [2]; in experiment [3]; with NIH3T3 [4] (nih3t3)) were 81 nM, 1.7 nM and 20 nM, respectively.
On to `Cn1cncc1C(N)(c1ccc(Cl)cc1)c1ccc2c(c1)c(-c1cccc(Cl)c1)cc1nnnn12` (stereo in doubt; 24b) [listing 2 of 2 here], for which the inhibition entry in the experiment on NIH3T3 [6] is “inactive”.
As for `Cn1cncc1C(N)(c1ccc(Cl)cc1)c1ccc2c(c1)c(-c1cccc(Cl)c1)cc1nnc(-c3ccccc3)n12` (stereo unspecified), in experiment [7], the inhibition was 60%. Also, in the experiment on NIH3T3 [4] (Mus musculus, NIH3T3), the concentration for half-maximal inhibition (IC50) was determined as 304 nM.
Consider `Cn1cncc1C(N)(c1ccc(Cl)cc1)c1ccc2c(c1)c(-c1cccc(Cl)c1)cc1nncn12` (stereo unspecified), for which the inhibition in experiment [8] turned out to be 65%.
For the compound `Cc1nnc2cc(-c3cccc(Cl)c3)c3cc(C(N)(c4ccc(Cl)cc4)c4cncn4C)ccc3n12` (stereo unspecified), the inhibition entry in the experiment on NIH3T3 [6] was “inactive”. Also, the half-inhibitory concentration (IC50) stood at 1.5 nM in experiment [3] and 17.5 nM in the experiment on NIH3T3 [4] (Mus musculus, NIH3T3).
Regarding `Cn1cncc1[C@@](N)(c1ccc(Cl)cc1)c1ccc2c(c1)c(-c1cccc(Cl)c1)cc(=O)n2C` [TIPIFARNIB], the Metabolism in the experiment filed under Homo sapiens came to 66%. Besides, the Inhibition in the experiment with NIH3T3 [9] came to 37%. In addition, it took 0.9 nM to reach half-maximal inhibition in [3] (IC50).
Regarding `Cn1cncc1C(N)(c1ccc(Cl)cc1)c1ccc2c(c1)c(-c1cccc(Cl)c1)nc1nnnn12` (stereo in doubt; 43b), the concentration for half-maximal inhibition (IC50) is 22 nM in experiment [3] and 108 nM with NIH3T3 [4] (nih3t3).
Turning to `Cn1cncc1C(N)(c1ccc(Cl)cc1)c1ccc2c(c1)c(-c1cccc(Cl)c1)cc1cnnn12` (stereo unspecified), in experiment [7], the inhibition came to 68%.
On to `Cn1cncc1C(N)(c1ccc(Cl)cc1)c1ccc2c(c1)c(-c1cccc(Cl)c1)cc1nnnn12` (stereo in doubt; 24), for which the concentration for half-maximal inhibition (IC50) in [2] was determined as 176 nM; in [3] it was 3.5 nM; with NIH3T3 [4] (nih3t3), 55 nM.
